Assay results as given in ChEMBL document CHEMBL1125042, “Hypolipidemic activity of rifamycin derivatives” (J Med Chem, 1990).
≈ marks a conversion by molar mass, not a printed value.

Legend:
Rattus norvegicus [1] = test: Tested for hypolipidemic activity in male rats, cholesterol was determined in serum at 10 mg/kg; assay type: functional
How it was run: (§1)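 Groups of eight male Wistar rats (200–230 g) dosed orally in PEG 400, either daily for 7 days (killed 24 h after the last dose) or for 4 days with a second dose on day 4 (killed 16 h later). Fasted 16 h. Paired sera pooled, lipoproteins separated by ultracentrifugation (1.006 and 1.040 g/cm³), HDL taken as the infranatant. Cholesterol measured enzymatically; % vs vehicle, mean ± SEM of four pools.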

Rattus norvegicus [2] = test: Hypolipidemic activity was determined in male rats, and high-density lipoprotein level was determined at 10 mg/kg; assay type: functional
How it was run: (§2)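 Male Wistar rats (200–230 g), eight per group, were dosed orally in PEG 400 at 8 a.m. for 4 days, plus a second dose at 4 p.m. on day 4. Rats were fasted 16 h and killed 16 h after the last dose. Sera from pairs of rats were pooled. LDL (up to 1.040 g/cm³) was separated by ultracentrifugation and the HDL infranatant taken. Cholesterol was measured enzymatically. Results are % versus vehicle control, mean ± SEM of four pools, Student's t test.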

Rattus norvegicus [3] = test: Hypolipidemic activity was determined in male rats, and low-density lipoprotein level was determined at 10 mg/kg; assay type: functional; how it was run: as §2
[4] = Inhibitory activity against RNA polymerase was determined; design: species or system Escherichia coli
How it was run: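 E. coli DNA-dependent RNA polymerase inhibition measured in vitro on ether-extracted, permeabilized E. coli cells.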

Staphylococcus aureus = test: Antibacterial activity against Staphylococcus aureus 10B; assay type: functional
How it was run: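 Agar dilution on DST agar with 2-fold drug dilutions. Inoculum of 10⁴ viable S. aureus 10B was taken from liquid-nitrogen stock, thawed 30 min and not subcultured. It was applied by multipoint replicator and incubated overnight at 37 °C. MIC is the lowest concentration inhibiting growth relative to control cultures.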

Rattus norvegicus [5] = test: Tested for hypolipidemic activity in male rats, cholesterol was determined in serum at 20 mg/kg; assay type: functional; how it was run: as §1
Rattus norvegicus [6] = test: Hypolipidemic activity was determined in male rats, and high-density lipoprotein level was determined at 20 mg/kg; assay type: functional; how it was run: as §2
Rattus norvegicus [7] = test: Hypolipidemic activity was determined in male rats, and low-density lipoprotein level was determined at 20 mg/kg; assay type: functional; how it was run: as §2
Rattus norvegicus [8] = test: Hypolipidemic activity was determined by measuring the % serum HDL in hypercholesterolemic RICO rat at a dose of 10 mg/kg; assay type: functional, organism-based; design: dose 10 mg/kg
How it was run: (§3)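 Genetically hypercholesterolemic RICO rats (Tif:RAI,f,SPF) were dosed orally for 7 days. Sera were collected after a 16 h fast and pooled in pairs. LDL (1.006–1.040 g/cm³) and HDL infranatant were separated by ultracentrifugation. Cholesterol and triglycerides were measured enzymatically. Results are % change versus vehicle control, mean ± SEM of four pools.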

Rattus norvegicus [9] = test: Hypolipidemic activity was determined by measuring the % serum HDL in hypercholesterolemic RICO rat at a dose of 3 mg/kg; assay type: functional, organism-based; design: dose 3 mg/kg; how it was run: as §3
Rattus norvegicus [10] = test: Hypolipidemic activity was determined by measuring the % serum HDL in hypercholesterolemic RICO rat at a dose of 30 mg/kg; assay type: functional, organism-based; design: dose 30 mg/kg; how it was run: as §3
Rattus norvegicus [11] = test: Hypolipidemic activity was determined by measuring the % serum HDL in normal rat at a dose of 1 mg/kg; assay type: functional, organism-based; design: dose 1 mg/kg
How it was run: (§4)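 Normal male Wistar rats (200–230 g), eight per group, were dosed orally in PEG 400 once daily for 7 days. They were fasted 16 h and killed 24 h after the last dose. Serum from pairs was pooled and LDL/HDL fractions were ultracentrifuged. Cholesterol and triglycerides were measured enzymatically. Results are % versus vehicle control, mean ± SEM of four pools, Student's t test.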

Rattus norvegicus [12] = test: Hypolipidemic activity was determined by measuring the % serum HDL in normal rat at a dose of 3 mg/kg; assay type: functional, organism-based; design: dose 3 mg/kg; how it was run: as §4
Rattus norvegicus [13] = test: Hypolipidemic activity was determined by measuring the % serum HDL in normal rat at a dose of 30 mg/kg; assay type: functional, organism-based; design: dose 30 mg/kg; how it was run: as §4
Rattus norvegicus [14] = test: Hypolipidemic activity was determined by measuring the % serum cholesterol in hypercholesterolemic RICO rat at a dose of 10 mg/kg; assay type: functional, organism-based; design: dose 10 mg/kg; how it was run: as §3
Rattus norvegicus [15] = test: Hypolipidemic activity was determined by measuring the % serum cholesterol in hypercholesterolemic RICO rat at a dose of 3 mg/kg; assay type: functional, organism-based; design: dose 3 mg/kg; how it was run: as §3
Rattus norvegicus [16] = test: Hypolipidemic activity was determined by measuring the % serum cholesterol in hypercholesterolemic RICO rat at a dose of 30 mg/kg; assay type: functional, organism-based; design: dose 30 mg/kg; how it was run: as §3
Rattus norvegicus [17] = test: Hypolipidemic activity was determined by measuring the % serum cholesterol in normal rat at a dose of 1 mg/kg; assay type: functional, organism-based; design: dose 1 mg/kg; how it was run: as §4
Rattus norvegicus [18] = test: Hypolipidemic activity was determined by measuring the % serum cholesterol in normal rat at a dose of 10 mg/kg; assay type: functional, organism-based; design: dose 10 mg/kg; how it was run: as §4
Rattus norvegicus [19] = test: Hypolipidemic activity was determined by measuring the % serum cholesterol in normal rat at a dose of 3 mg/kg; assay type: functional, organism-based; design: dose 3 mg/kg; how it was run: as §4
Rattus norvegicus [20] = test: Hypolipidemic activity was determined by measuring the % serum cholesterol in normal rat at a dose of 30 mg/kg; assay type: functional, organism-based; design: dose 30 mg/kg; how it was run: as §4
Rattus norvegicus [21] = test: Hypolipidemic activity was determined by measuring the % serum LDL-cholesterol in hypercholesterolemic RICO rat at a dose of 10 mg/kg; assay type: functional, organism-based; design: dose 10 mg/kg; how it was run: as §3
Rattus norvegicus [22] = test: Hypolipidemic activity was determined by measuring the % serum LDL-cholesterol in hypercholesterolemic RICO rat at a dose of 3 mg/kg; assay type: functional, organism-based; design: dose 3 mg/kg; how it was run: as §3
Rattus norvegicus [23] = test: Hypolipidemic activity was determined by measuring the % serum LDL-cholesterol in hypercholesterolemic RICO rat at a dose of 30 mg/kg; assay type: functional, organism-based; design: dose 30 mg/kg; how it was run: as §3
Rattus norvegicus [24] = test: Hypolipidemic activity was determined by measuring the % serum LDL in normal rat at a dose of 1 mg/kg; assay type: functional, organism-based; design: dose 1 mg/kg; how it was run: as §4
Rattus norvegicus [25] = test: Hypolipidemic activity was determined by measuring the % serum LDL in normal rat at a dose of 10 mg/kg; assay type: functional, organism-based; design: dose 10 mg/kg; how it was run: as §4
Rattus norvegicus [26] = test: Hypolipidemic activity was determined by measuring the % serum LDL in normal rat at a dose of 3 mg/kg; assay type: functional, organism-based; design: dose 3 mg/kg; how it was run: as §4
Rattus norvegicus [27] = test: Hypolipidemic activity was determined by measuring the % serum LDL in normal rat at a dose of 30 mg/kg; assay type: functional, organism-based; design: dose 30 mg/kg; how it was run: as §4
Rattus norvegicus [28] = test: Hypolipidemic activity was determined by measuring the % serum triglycerides in normal rat at a dose of 3 mg/kg; assay type: functional, organism-based; design: dose 3 mg/kg; how it was run: as §4
Rattus norvegicus [29] = test: Hypolipidemic activity was determined by measuring the % serum triglycerides in normal rat at a dose of 30 mg/kg; assay type: functional, organism-based; design: dose 30 mg/kg; how it was run: as §4
Rattus norvegicus [30] = test: Hypolipidemic activity was determined by measuring the % serum triglycerides in hypercholesterolemic RICO rat at a dose of 10 mg/kg; assay type: functional, organism-based; design: dose 10 mg/kg; how it was run: as §3
Rattus norvegicus [31] = test: Hypolipidemic activity was determined by measuring the % serum triglycerides in hypercholesterolemic RICO rat at a dose of 3 mg/kg; assay type: functional, organism-based; design: dose 3 mg/kg; how it was run: as §3
Rattus norvegicus [32] = test: Hypolipidemic activity was determined by measuring the % serum triglycerides in hypercholesterolemic RICO rat at a dose of 30 mg/kg; assay type: functional, organism-based; design: dose 30 mg/kg; how it was run: as §3
Rattus norvegicus [33] = test: Hypolipidemic activity was determined by measuring the % serum triglycerides in normal rat at a dose of 1 mg/kg; assay type: functional, organism-based; design: dose 1 mg/kg; how it was run: as §4
Rattus norvegicus [34] = test: Hypolipidemic activity was determined by measuring the % serum triglycerides in normal rat at a dose of 10 mg/kg; assay type: functional, organism-based; design: dose 10 mg/kg; how it was run: as §4
Rattus norvegicus [35] = test: Hypolipidemic activity was determined by measuring the % serum HDL in normal rat at a dose of 10 mg/kg; assay type: functional, organism-based; design: dose 10 mg/kg; how it was run: as §4

Q: For `COC1/C=C/OC2(C)Oc3c(C)c(O)c4c(O)c(c(N5CCN(Cc6c(C)cc(C)cc6C)CC5)c(O)c4c3C2=O)NC(=O)C(C)CCCC(C)C(O)C(C)C(O)C(C)C(OC(C)=O)C1C` (stereo unspecified), which Activity (Rattus norvegicus [1]) is on record?
A: The Activity was -40%.

Q: What about the Activity (Rattus norvegicus [2]) of the same compound?
A: Its Activity is -36%.

Q: What about the Activity (Rattus norvegicus [3]) of the same compound?
A: Its Activity is -59%.

Q: And the IC50 [4]?
A: The IC50 was 6.5 µg/mL (≈ 7.08 µM).

Q: What about the MIC (Staphylococcus aureus) of the same compound?
A: The MIC was 0.2 µg/mL (≈ 0.218 µM).

Q: What does the source list for `COC1/C=C/OC2(C)Oc3c(C)c(O)c4c(O)c(c(N5CCN(Cc6c(C)cc(C)cc6C)CC5)c(O)c4c3C2=O)NC(=O)/C(C)=C\C=C\C(C)C(O)C(C)C(O)C(C)C(OC(C)=O)C1C` (stereo unspecified)?
A: Activity (Rattus norvegicus [1]): -35%; Activity (Rattus norvegicus [5]): -63%; Activity (Rattus norvegicus [2]): -38%; Activity (Rattus norvegicus [6]): -58%; Activity (Rattus norvegicus [3]): -43%; Activity (Rattus norvegicus [7]): -79%; IC50 [4]: 0.3 µg/mL (≈ 0.328 µM); Serum HDL-cholesterol (Rattus norvegicus [8]): -30%; Serum HDL-cholesterol (Rattus norvegicus [9]): -7%; Serum HDL-cholesterol (Rattus norvegicus [10]): -72%; Serum HDL-cholesterol (Rattus norvegicus [11]): -8%; Serum HDL-cholesterol (Rattus norvegicus [12]): -14%; Serum HDL-cholesterol (Rattus norvegicus [13]): -69%; Serum cholesterol (Rattus norvegicus [14]): -30%; Serum cholesterol (Rattus norvegicus [15]): -8%; Serum cholesterol (Rattus norvegicus [16]): -65%; Serum cholesterol (Rattus norvegicus [17]): 0%; Serum cholesterol (Rattus norvegicus [18]): -42%; Serum cholesterol (Rattus norvegicus [19]): -11%; Serum cholesterol (Rattus norvegicus [20]): -72%; Serum LDL-cholesterol (Rattus norvegicus [21]): -42%; Serum LDL-cholesterol (Rattus norvegicus [22]): -29%; Serum LDL-cholesterol (Rattus norvegicus [23]): -68%; Serum LDL-cholesterol (Rattus norvegicus [24]): -11%; Serum LDL-cholesterol (Rattus norvegicus [25]): -53%; Serum LDL-cholesterol (Rattus norvegicus [26]): -28%; Serum LDL-cholesterol (Rattus norvegicus [27]): -64%; Serum triglyceride (Rattus norvegicus [28]): -3%; Serum triglyceride (Rattus norvegicus [29]): -50%; Serum triglyceride (Rattus norvegicus [30]): -17%; Serum triglyceride (Rattus norvegicus [31]): 8%; Serum triglyceride (Rattus norvegicus [32]): -55%; Serum triglyceride (Rattus norvegicus [33]): 11%; Serum triglyceride (Rattus norvegicus [34]): -18%; MIC (Staphylococcus aureus): 0.01 µg/mL (≈ 0.0109 µM); Serum HDL-cholesterol (Rattus norvegicus [35]): -46%
